We go through 5 compounds from ChEMBL document CHEMBL2346582, “Guanidino anthrathiophenediones as G-quadruplex binders: uptake, intracellular localization, and anti-Harvey-Ras gene activity in bladder cancer cells” (J Med Chem, 2013).

SMILES strings stand for the structures. Active and inactive are the calls of the source. The rule behind the calls is not given here.

Data set [1] is filed under the species Homo sapiens. As to the kind of experiment: Thermal stabilization of human HRAS1 G-quadruplex FAM-TCGGGTTGCGGGCGCAGGGCACGGGCG-TAMRA DNA assessed as change in melting temperature at 1:1 DNA:ligand ratio by FRET assay. In outline: (§1)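 FRET melting in 50 mM Tris-HCl pH 7.4 with an equimolar ligand:quadruplex ratio (r = 1). Conditions: NRAS RNA and hras-2 in 10 mM KCl; hras-1 in 100 mM KCl, with ΔTM taken from its second transition. Ramp 1 °C/min from 20 to 95 °C after 5 min equilibration. TM and ΔTM (±0.5 K) versus ligand-free quadruplex.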

The subject of data set [2] is NIH3T3. As to the kind of experiment: Cellular uptake in mouse NIH/3T3 cells at 0.5 to 10 uM after 10 mins to 8 hrs by flow cytometric analysis. The format is ADME, cell-based. As to conditions: nih3t3, 10 µM. An outline of the steps: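 Flow cytometric uptake of 10 μM ligand over time (15 min, 1, 2, 6, 8 h; T24, and up to 8 h in NIH 3T3 and 293). Cells plated at 5 × 10^4 per well the day before. Ligand fluorescence detected in FL3 (680 nm), at least 10,000 cells acquired.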

Data set [3] is filed under the species Homo sapiens. The data set can be described thus: Thermal stabilization of human NRAS G-quadruplex FAM-GGGAGGGGCGGGUCUGGG-TAMRA RNA assessed as melting temperature at 1:1 DNA:ligand ratio by FRET assay. An outline of the steps:
as §1

Data set [4] is described as follows: Binding affinity to human telomeric G-quadruplex FAM-TTAGGGTTAGGGTTAGGGTTAGGG-TAMRA DNA assessed as quenching of fluorescence emission by FRET titration assay. In outline:
(§2)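 FRET titration of 200 nM oligonucleotide dual-labelled at its ends with carboxyfluorescein (donor) and tetramethylrhodamine (acceptor), in 50 mM Tris-HCl with KCl (100 mM for htelo and hras-1, 10 mM for KRAS and hras-2). Ligand binding quenches the emission, mainly the acceptor at 580 nm. The fraction of filled sites was fitted to the Hill equation to give apparent KD and the Hill coefficient.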

Data set [5] can be described thus: Binding affinity to human NRAS G-quadruplex FAM-GGGAGGGGCGGGUCUGGG-TAMRA RNA assessed as quenching of fluorescence emission by FRET titration assay. In outline:
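RNA quadruplex, 200 nM, dual-labelled with FAM and TAMRA, in 50 mM Tris-HCl pH 7.4, 10 mM KCl. Titrated with ligand at r = 1–5 ([ligand]/[quadruplex]). The fraction of bound quadruplex was calculated from quenching of fluorescence and fitted to the Hill equation to give KD.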

The test system of data set [6] is T-24. As to the kind of experiment: Antiproliferative activity against human T24 cells by trypan blue assay. The format is functional, cell-based.
The subject of data set [7] is T-24. The data set can be described thus: Cell cycle arrest in human T24 cells assessed as accumulation at G0/G1 phase at 10 uM after 48 to 72 hrs by FACS analysis relative to control. It is filed as functional. An outline of the steps:
(§3)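 T24 cells treated with 10 μM ligand for 48 or 72 h. Fixed 1 h at 4 °C in 70% ethanol, then stained with propidium iodide 0.05 mg/mL plus RNase A 0.1 mg/mL for 30 min at room temperature. Analysed by FACS (FL2). Phase percentages compared with control by t-test (p < 0.05).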

Data set [8] can be described thus: Binding affinity to human HRAS1 G-quadruplex FAM-TCGGGTTGCGGGCGCAGGGCACGGGCG-TAMRA DNA assessed as quenching of fluorescence emission by FRET titration assay. An outline of the steps: as §2
Data set [9] concerns T-24. As to the kind of experiment: Binding affinity to wild type HRAS quadruplex DNA in human T24 cells assessed as reduction in gene expression compound treated for 24 hrs prior to transfection measured 72 hrs post transfection by dual-luciferase reporter gene assay relative to control. It is filed as cell-based. In general terms: In a reporter assay the amount or activity of a reporter protein is the signal.

In data set [10] the test system is T-24. The data set can be described thus: Induction of apoptosis in human T24 cells by caspase 3/7 assay. The format is functional, cell-based.
The test system of data set [11] is T-24. The data set can be described thus: Cellular uptake in human T24 cells after 4 hrs by FACS flow cytometric analysis in presence of dynasore. As to conditions: t-24, 4 h. The format is ADME, cell-based. In outline:
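T24 cells pretreated 30 min with 80 μM dynasore, then exposed to 5 μM ligand for 4 h. Analysed by flow cytometry (488 nm laser, FL3 680 nm channel), at least 10,000 cells.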
(In general: In flow cytometry, cells or beads pass a laser one at a time.)

The species entered for data set [12] is Homo sapiens. The data set can be described thus: Thermal stabilization of human HRAS2 G-quadruplex FAM-CGGGGCGGGGCGGGGGCGGGGGCG-TAMRA DNA assessed as as change in melting temperature at 1:4 DNA:ligand ratio by FRET assay.
The species entered for data set [13] is Homo sapiens. As to the kind of experiment: Thermal stabilization of human HRAS1 G-quadruplex FAM-TCGGGTTGCGGGCGCAGGGCACGGGCG-TAMRA DNA assessed as change in melting temperature at 1:5 DNA:ligand ratio by FRET assay. In outline:
(§4)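 FRET melting of 200 nM dual-labelled quadruplex in 50 mM Tris-HCl with KCl (100 mM for htelo and hras-1, 10 mM for KRAS and hras-2). Ligand at r = 5 ([ligand]/[quadruplex]; hras-2 tabulated at r = 4). Samples held 5 min at 20 °C, then heated 1 °C/min to 95 °C. ΔTM is the TM with ligand minus TM without ligand (±0.5 K). For hras-1 both biphasic transitions are given.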

In data set [14] the test system is T-24. The data set can be described thus: Cellular uptake in human T24 cells assessed as accumulation in nucleoli at 2.5 uM after 2 hrs by propidium iodide staining-based confocal microscopic analysis. It is filed as ADME, cell-based. Conditions: t-24, 2 h. In outline:
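T24 cells plated (3 × 10^5) on coverslips and treated after 24 h with 2.5 μM ligand for 2 h. Fixed in 3% paraformaldehyde and permeabilized with Triton X-100. Cytoplasm immunostained for DRP1 with FITC secondary; nuclei stained with propidium iodide plus RNase A. Ligand red fluorescence excited at 543 nm; confocal Z-sections at 2 μm intervals.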

Data set [15] has as its system T-24. As to the kind of experiment: Cell cycle arrest in human T24 cells assessed as accumulation at G2/M phase at 10 uM after 48 to 72 hrs by FACS analysis relative to control. It is filed as functional. In outline:
as §3

The test system of data set [16] is T-24. As to the kind of experiment: Cytotoxicity against human T24 cells expressing mutant HRAS at 1 to 30 uM after 72 hrs by resazurin assay. The format is functional, cell-based. As to conditions: T-24, 72 h. In outline:
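Cells seeded at 3000 per well the day before treatment, grown in DMEM with 10% FBS. Ligand added at 1, 2.5, 5, 10, 20, 30 μM for 72 h. Viability measured by resazurin and expressed as % of untreated cells; mean of three independent measurements. IC50 is the concentration reducing proliferation by 50%.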
On the technique in general: Alamar Blue is a resazurin reagent that responds to reducing activity.

The species entered for the next data set is Mus musculus. The data set can be described thus: Thermal stabilization of mouse KRAS G-quadruplex FAM-GCGGGAGGGAGGGAAGGAGGGAGGGAGGGAG-TAMRA DNA assessed as change in melting temperature at 1:5 DNA:ligand ratio by FRET assay. In outline:
as §4

The subject of data set [17] is NIH3T3. As to the kind of experiment: Cellular uptake in mouse NIH/3T3 cells after 4 hrs by FACS flow cytometric analysis in presence of cytochalasin D. Conditions: nih3t3, 4 h. It is filed as ADME, cell-based.
Another data set concerns T-24 (human). As to the kind of experiment: Cell cycle arrest in human T24 cells expressing mutant HRAS assessed as accumulation at G2/M phase at 10 uM after 24 hrs by FACS analysis.

What is called Kd is the concentration at which binding is half-saturated. The term IC50 denotes the concentration that inhibits the measured activity by half. A high value points to a need for much substance. Regarding `N=C(N)NCCCNc1c2c(c(NCCCNC(=N)N)c3sccc13)C(=O)c1ccccc1C2=O`, the deltaTm in the data set listed under Homo sapiens [1] was found to be 5 K; in the data set listed under Homo sapiens [12], 17 K; in the data set filed under Homo sapiens [13] it was 19 K; in the data set filed under Mus musculus, 33 K. The Drug uptake result in the data set with NIH3T3 [2], in the data set with T-24 [11], with T-24 [14] and in the data set with NIH3T3 [17] was “Active” each time. Moreover, the Tm in the data set filed under Homo sapiens [3] is 88 °C. The results for the Kd in data set [4], in data set [5] and in data set [8] were 130 nM, 110 nM and 300 nM, respectively. Moreover, the outcome with T-24 [6] and in the data set on T-24 [10] was inactive. Further, the Activity in the data set on T-24 [7] was 63%; in the data set on T-24 [9], “Dose-dependent effect”; in the data set with T-24 [15], 12%. Half-maximal inhibition in the data set with T-24 [16] (IC50) was put at 19500 nM. The result in the data set on T-24 (human) was Active.
Turning to `N=C(N)NCCCNc1c2c(c(NCCNC(=N)N)c3sccc13)C(=O)c1ccccc1C2=O`, the deltaTm in the data set filed under Homo sapiens [1] was 8 K; in the data set filed under Homo sapiens [12], 12 K; in the data set listed under Homo sapiens [13], 16 K; in the data set listed under Mus musculus, 28 K. The Drug uptake entry in the data set on NIH3T3 [2] was “Active”; in the data set with T-24 [11] it was “Not Active”; in the data set with T-24 [14] it was “Active”; with NIH3T3 [17] it was “Active”. For the same compound, the Tm in the data set listed under Homo sapiens [3] came to 88 °C. The Kd came out at 330 nM in data set [4], 90 nM in data set [5] and 280 nM in data set [8]. Moreover, the outcome with T-24 [6] and in the data set on T-24 [10] was inactive. Also, the Activity is 63% in the data set on T-24 [7], “Dose-dependent effect” in the data set with T-24 [9] and 12% in the data set with T-24 [15]. Moreover, the IC50 in the data set with T-24 [16] came out at 6500 nM. Moreover, the result with T-24 (human) was Active.
For the compound `N=C(N)NCCCNc1c2c(c(NCCNC(=N)N)c3ccsc13)C(=O)c1ccccc1C2=O`, the deltaTm in the data set filed under Homo sapiens [1] is 5 K; in the data set filed under Homo sapiens [12], 17 K; in the data set filed under Homo sapiens [13], 13 K; in the data set listed under Mus musculus, 27 K. The Drug uptake result in the data set on NIH3T3 [2], in the data set on T-24 [11], in the data set with T-24 [14] and with NIH3T3 [17] was “Active” each time. Further, the Tm in the data set filed under Homo sapiens [3] was found to be 86 °C. The figures for the Kd in [4], in [5] and in data set [8] were 320 nM, 120 nM and 360 nM, respectively. Further, the result in the data set with T-24 [6] and with T-24 [10] was inactive. The Activity in the data set on T-24 [7] is 63%; with T-24 [9], “Dose-dependent effect”; in the data set on T-24 [15], 12%. Moreover, in the data set on T-24 [16], the IC50 amounted to 7900 nM. Further, the result in the data set on T-24 (human) was Active.
As to `N=C(N)NCCCCNc1c2c(c(NCCCCNC(=N)N)c3sccc13)C(=O)c1ccccc1C2=O`, the deltaTm was 7 K in the data set listed under Homo sapiens [1], 26 K in the data set listed under Homo sapiens [12], 20 K in the data set listed under Homo sapiens [13] and 35 K in the data set listed under Mus musculus. Besides, the Drug uptake entry with NIH3T3 [2], in the data set on T-24 [11] and in the data set with NIH3T3 [17] was “Active” in each case. In the data set filed under Homo sapiens [3], the Tm was more than 90 °C. Also, the Kd in [4] was found to be 180 nM; in [5], 60 nM; in [8], 210 nM. In addition, the result in the data set on T-24 [6] and in the data set on T-24 [10] was inactive. The Activity with T-24 [7] was 63%; in the data set on T-24 [9] it was “Dose-dependent effect”; with T-24 [15], 12%. In the data set with T-24 [16], this compound displayed an IC50 of 19100 nM. For the same compound, in the data set on T-24 (human), the result was Active.
Regarding `N=C(N)NCCNc1c2c(c(NCCNC(=N)N)c3sccc13)C(=O)c1ccccc1C2=O`, the deltaTm in the data set listed under Homo sapiens [1] was determined as 5 K; in the data set filed under Homo sapiens [12], 19 K; in the data set filed under Homo sapiens [13], 12 K; in the data set filed under Mus musculus it was 15 K. The Drug uptake entry is on record as “Active” in the data set on NIH3T3 [2], “Not Active” with T-24 [11], “Active” in the data set on T-24 [14] and “Active” in the data set on NIH3T3 [17]. For the same compound, in the data set filed under Homo sapiens [3], the Tm was 82 °C. For the same compound, the Kd in data set [4] was found to be 150 nM; in [5], 380 nM; in data set [8], 340 nM. Also, the outcome in the data set on T-24 [6] and in the data set on T-24 [10] was inactive. Also, the Activity in the data set on T-24 [7] is 63%; in the data set with T-24 [9], “Dose-dependent effect”; in the data set with T-24 [15], 12%. In addition, the IC50 in the data set with T-24 [16] turned out to be 4400 nM. In addition, in the data set with T-24 (human), the outcome was Active.
